# Measles CPE = protection of cells from measles virus; Measles virus-infected cells, CPE protection, absorbance; AID 841; 140,000 tested, 1.5% active; protection (pct of control), % at 4 µM; in the data active = protection mostly above about 24%, no sharp cut-off; inactive = mostly below about 26%
# Yeast life ext = extends the lifespan of yeast. S. cerevisiae growth with nicotinamide, OD615; deaD strain in restrictive glucose medium. inhibition of the nicotinamide effect, % at 10 µM. 130,000 tested, 0.68% active;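 active = inhibition above a set limit, placed 3 SD over the median of all compounds, cut at about 26% in these data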;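 also: 0% = nicotinamide-treated wells and 100% = cells grown without nicotinamide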
#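 assay system = DeaD-strain S. cerevisiae | buffer or medium = restrictive glucose medium | reagent = 1.5 mM nicotinamide | compound = 10 µM single point, 0.25% DMSO | incubation = 48 h compound exposure at 30 °C, humidified | signal = OD615 measurement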
# Yeast growth inh = reduces growth of yeast BB579 in restrictive medium; S. cerevisiae BB579 growth, OD615, 48 h; 140,000 tested, 0.51% active; inhibition, % at 10 µM; AID 804;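 active = inhibition above a set limit, 3 SD over the mean compound inhibition, cut at about 44% in these data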
#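 Material: Saccharomyces cerevisiae DeaD strain BB579, replicative lifespan model yeast; buffer or medium: CSMM-D restrictive synthetic medium containing dextrose (glucose); compound: 10 µM single dose, DMSO 0.25%; timing: 48 h compound exposure at 30 °C after 4 h preincubation; signal: turbidity as optical density at 615 nm; benchmarks: positive control amphotericin B 10 µg/mL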
# Arbovirus inh = arbovirus infection inhibition | arbovirus infection cell-based antiviral screen | inhibition, % at 10 µM | 200,000 tested, 0.37% active | AID 1251; in the data active = inhibition above about 30%
# Rad51 HR inh = blocks human Rad51 in homologous recombination; 200,000 tested, 0.085% active; hRad51 DNA strand exchange, fluorescence dequenching; AID 1385; Q06609; inhibition, % at 10 µM;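 active = inhibition above 40% at the single screening dose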;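 also: 0% = DMSO control wells and 100% = blanks with heterologous ssDNA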
# Target sequence (Q06609 whole entry, looked up): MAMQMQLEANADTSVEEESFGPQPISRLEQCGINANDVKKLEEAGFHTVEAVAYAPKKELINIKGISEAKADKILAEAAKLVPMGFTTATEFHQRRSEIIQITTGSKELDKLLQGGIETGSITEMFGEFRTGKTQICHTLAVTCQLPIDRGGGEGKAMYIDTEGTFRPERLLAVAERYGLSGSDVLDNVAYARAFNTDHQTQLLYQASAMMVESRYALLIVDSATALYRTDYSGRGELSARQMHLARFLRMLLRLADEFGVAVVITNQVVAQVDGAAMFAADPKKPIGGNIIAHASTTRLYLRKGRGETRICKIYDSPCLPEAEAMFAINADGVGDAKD
#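 material = hRad51 filaments on single-stranded DNA | reagent = Donor/quencher-labelled 47-bp dsDNA substrate | compound = 10 µM final, single point | schedule = strand-exchange reaction 15 min at room temperature | measured by = fluorescein emission 520 nm, excitation 485 nm | read-out basis = % inhibition versus plate control and blank means | benchmarks = plate controls and plate blanks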
# HMGR II inh = E. faecalis class II HMG-CoA reductase inhibition. purified E. faecalis HMGR, NADPH absorbance 340 nm kinetic. inhibition, % at 10 µM. 190,000 tested, 0.41% active. AID 1066;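 active = inhibition above a set limit, the median over all tested compounds plus 3 SD, cut at about 9.5% in these data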;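 also: enzyme runs in reverse so mevalonate oxidation gives rising NADPH absorbance; 0% = complete reaction with DMSO and 100% = background rate lacking mevalonate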
# * = called active by the depositor; · = no result shown. In the library only some 2.4% were active in any assay of this set; here they are far more common.
SMILES,Measles CPE,Yeast life ext,Yeast growth inh,Arbovirus inh,Rad51 HR inh,HMGR II inh
CN1CCN(C2=C(Cl)C(=O)N(Cc3ccccc3)C2=O)CC1,13,2,-18,-1,52*,-1
CC(=O)Nc1ccc(C(=O)N/N=C/c2cc(Br)cc(Br)c2O)cc1,·,·,·,-9,-16,-1
CCOC(=O)C1=C(C)NC(=O)NC1c1ccc(C)o1 (configuration not stated),9,-4,-6,6,-5,-3
O=C(CSc1nnc(COc2ccccc2)o1)c1ccccc1,25,-8,-1,-6,-1,0
Cc1nnc(SCC(=O)N2CCCC2)n(N)c1=O,·,·,·,15,8,10*
O=C(O)Cc1sc(Nc2ccc(F)cc2)nc1-c1cccs1,·,·,·,2,-36,-7
COc1ccc(S(=O)(=O)N2CCOCC2)cc1NC(=O)c1ccccc1-c1ccc(C(F)(F)F)cc1,9,-2,-10,-4,8,-3
Cc1ccccc1-c1nnc2c3ccccc3c(C)nn12,12,·,-14,-5,6,0
O=S(=O)(Nc1ccccc1)c1ccc(Oc2ncc(C(F)(F)F)cc2Cl)cc1,41*,-3,-75,-39,1,-1
COc1cc(/C=C(/Sc2nnc(-c3ccc(F)cc3)o2)C(=O)O)ccc1OC(F)F,·,·,·,8,-3,10*
COC(=O)c1c(-c2ccccc2)csc1N1C(=O)Nc2ccccc2N1O,·,·,·,36*,-4,-6
CCc1c(C)sc(NC(=O)c2ccco2)c1C(=O)N1CCOCC1,2,5,-52,6,-2,0
N#Cc1c(C(F)(F)F)cc(-c2ccc(Cl)cc2)[nH]c1=O,3,-17,-36,43*,-1,-6
Cn1ccnc1SCCNC(=O)CCc1nnc(CCc2ccccc2)o1,·,·,·,3,-101,-6
CCN(CC)C1=N/C(=C\c2ccc(OC)cc2)C(=O)N1c1ccccc1,69*,1,-55,-3,22,-4
OCCC1CN(Cc2cnc(N3CCOCC3)s2)CCN1C1CCCC1 (configuration not stated),·,·,·,8,·,-5
CC(=O)Nc1cccc(-c2csc(Nc3ccc(C)cn3)n2)c1,53*,-7,-4,19,-12,-8
O=C1NN(c2ccc(F)cc2)C(=O)/C1=C\C=C\c1ccco1,1,32*,-14,-19,·,1
O=C(c1ccco1)N1CCN(S(=O)(=O)Cc2ccccc2Cl)CC1,·,·,·,6,·,-1
O=C(Cn1c(=O)oc2cccnc21)Nc1ccccc1Oc1ccc(Cl)cc1Cl,·,·,·,·,15,·
Clc1cccc(Cl)c1Cn1ccc(C2CC2)n1,·,·,·,8,-4,-4
c1ccc2nc3c(cc2c1)CCCCC3,·,·,·,·,-11,·
CC(C)Cc1nc2sc3c(c2c(=O)n1N)CC(C)(C)OC3,·,·,·,·,11,·
O=C(O)CC(NC(=O)CCC1CCCCC1)c1cc([N+](=O)[O-])ccc1Cl (configuration not stated),·,·,·,-3,14,-3
Cc1cc(/C=C2\C(=N)N3N=C(S(C)(=O)=O)SC3=NC2=O)c(C)n1Cc1ccccc1,·,·,·,10,2,-6
SMILES,Measles CPE,Yeast life ext,Yeast growth inh,Arbovirus inh,Rad51 HR inh,HMGR II inh
CCOc1ccc(NC(=O)Nc2cccnc2)cc1,·,·,·,-3,·,-1
CC(C)Nc1nc(NC(C)C)nc(NS(=O)(=O)c2ccc(N)cc2)n1,30*,·,-6,-2,-4,-6
O=c1cc(-c2ccncc2)oc2ccccc12,33,-11,46*,3,-5,-3
O=c1[nH]c(SCc2nc3ccccc3c(=O)n2-c2ccccc2)nc2ccccc12,5,-2,-38,-4,2,-1
CC(Sc1ccsc1[N+](=O)[O-])C(=O)NCc1ccco1 (configuration not stated),·,·,·,11,-5,-7
O=C1c2ccccc2C(=O)N1OCc1cccc(Cl)c1,2,-14,-42,-7,2,-2
CC1=C(C(=O)OC(C)C)C(c2ccc(C)o2)NC(=O)N1 (configuration not stated),2,·,-18,-5,0,11*
COc1ccc(C)cc1N1C(=N)/C(=C2/Nc3ccccc3S2)C(c2ccccc2)C1=O (configuration not stated),4,26,-54,-32,19,-3
Cc1noc(C)c1COC(=O)Cc1ccc(Cl)c(Cl)c1,40*,-14,11,3,·,-5
Cc1c(/C=N\NC(=O)c2ccc(F)cc2)cnn1C,10,5,-18,-1,4,3
Cc1c(-n2c(SC(C)C(=O)NC(N)=O)nc3ccccc3c2=O)c(=O)n(-c2ccccc2)n1C (configuration not stated),·,·,·,0,-7,-2
Cc1ccccc1-n1c(SCC(=O)Nc2ccccc2)nc2nc3c(cc2c1=O)CCCC3,29,2,-43,-3,3,13*
CCn1cc(C(=O)NC2CCC(C)CC2)c(=O)c2cc(S(=O)(=O)N3CCCCC3)ccc21 (configuration not stated),91*,-10,-19,-28,4,-5
O=C(O)CSc1cc(C(=O)c2ccccc2O)cn2c(=O)c3c(-c4ccccc4)csc3nc12,·,·,·,70*,4,-1
Cc1cc(C(=O)Nc2ccc(S(=O)(=O)N3CCCC3)cc2)cs1,53*,-17,-15,6,-7,-4
Cc1nc2c(c(C)c1C#N)C(=O)c1ccccc1-2,16,-7,64*,-6,1,3
CCOc1ccc(Br)cc1S(=O)(=O)Nc1ccccc1N1CCOCC1,7,0,-30,7,2,-7
Cc1cccc(C(=O)NNC(=O)c2ccc(-c3ccccc3)cc2)c1,3,2,-32,-3,6,-3
Cc1cc(Nc2cccc(Cl)c2)n2ncnc2n1,29*,4,-12,-2,·,1
CC(NC(=O)c1cccs1)c1nnc(SCc2ccc(Cl)cc2Cl)n1C (configuration not stated),6,-3,1,77*,-2,-5
CC(=O)NCCn1c(SCC(=O)NCCC(C)C)nc2ccccc2c1=O,60*,-11,-18,4,-11,-6
CCCCCCCC(=O)NNC(=O)c1c(O)c2ccccc2[nH]c1=O,·,·,·,·,8,·
O=C(COc1cccnc1[N+](=O)[O-])NCCc1ccccc1,·,·,·,4,9,-2
O=C(NCCN1C(=O)S/C(=C/c2cccnc2)C1=O)C1CC(=O)N(Cc2ccccc2)C1 (configuration not stated),·,·,·,30*,2,0
NC(=O)c1sc2nc3c(c(-c4cccnc4)c2c1N)CCC3,-2,·,-27,5,4,0
CSc1ccc(CN2CCN(Cc3ccccc3)C(CCO)C2)cc1 (configuration not stated),·,·,·,-6,14,11*
O=C(NNC(=O)C(Cl)Cl)c1cnn(-c2ccccc2)c1C(F)(F)F,·,·,·,·,8,·
Nc1nc(-c2ccccc2)c(-c2ccc([N+](=O)[O-])cc2)s1,·,·,·,33*,-145,-11
CCOC(=O)C(=Cc1ccc(F)cc1)C(=O)OCC,8,78*,-48,-24,-4,-6
O=C(NCCC(=O)N1CCN(c2ncccn2)CC1)c1ccccc1,32*,-3,-9,-1,11,0

# Compound activity as filed in PubChem BioAssay.
